# Reference: ChEMBL document CHEMBL3872284, “Hydrazone Linker as a Useful Tool for Preparing Chimeric Peptide/Nonpeptide Bifunctional Compounds” (ACS Med Chem Lett, 2017)
# The source made the active and inactive calls. No cut-off for these calls is given here.
# Columns and labels:
# Mu-type opioid receptor [1] = target: T1, Mu-type opioid receptor (Rattus norvegicus, UniProt P33535); assay: Displacement of [3H]DAMGO from MOR in Sprague-Dawley rat brain homogenate measured after 180 mins by scintillation counting analysis; assay type: tissue-based
# T1 sequence (P33535 whole entry): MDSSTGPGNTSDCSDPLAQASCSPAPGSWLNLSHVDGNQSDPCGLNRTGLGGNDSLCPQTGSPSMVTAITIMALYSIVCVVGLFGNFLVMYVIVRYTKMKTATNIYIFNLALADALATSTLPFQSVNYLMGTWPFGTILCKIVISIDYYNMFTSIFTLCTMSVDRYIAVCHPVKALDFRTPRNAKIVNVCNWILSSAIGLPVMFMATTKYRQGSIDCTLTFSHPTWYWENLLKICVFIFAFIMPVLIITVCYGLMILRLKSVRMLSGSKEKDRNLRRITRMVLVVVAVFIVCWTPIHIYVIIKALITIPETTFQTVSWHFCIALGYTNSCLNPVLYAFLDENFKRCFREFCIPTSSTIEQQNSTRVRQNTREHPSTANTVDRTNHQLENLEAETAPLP
# [2] = target: T2, Delta-type opioid receptor (Rattus norvegicus, UniProt P33533); assay: Displacement of [3H]DELT2 from DOR in Sprague-Dawley rat brain homogenate measured after 180 mins by scintillation counting analysis; assay type: tissue-based
# T2 sequence (P33533 whole entry): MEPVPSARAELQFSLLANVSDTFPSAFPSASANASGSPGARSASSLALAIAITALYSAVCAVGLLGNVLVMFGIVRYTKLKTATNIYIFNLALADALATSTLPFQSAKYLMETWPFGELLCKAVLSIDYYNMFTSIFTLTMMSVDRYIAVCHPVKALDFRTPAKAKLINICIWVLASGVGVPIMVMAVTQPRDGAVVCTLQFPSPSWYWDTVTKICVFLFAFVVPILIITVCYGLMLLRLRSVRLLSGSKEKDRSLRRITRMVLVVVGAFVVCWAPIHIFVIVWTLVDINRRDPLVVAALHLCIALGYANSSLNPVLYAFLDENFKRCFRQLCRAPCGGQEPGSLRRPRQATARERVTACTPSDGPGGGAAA
# Mus musculus [3] = assay: Analgesic activity in C57BL6 mouse assessed as increase in thermal stimulus-induced paw withdrawal latency at 48 umol/kg, iv measured after 30 mins by plantar test; assay type: functional, organism-based
# Summary of the method: (§1)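 Heat-induced paw withdrawal (plantar test) after intravenous dosing. Readings taken over a time course to 120 min post-injection and expressed as % maximal possible effect (%MPE). n=6–8 animals per group, with morphine-treated animals as comparator and significance testing versus morphine.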
# Rattus norvegicus [4] = assay: Analgesic activity in Wistar rat assessed as increase in thermal stimulus-induced tail-flick latency at 12 nmol/kg administered intrathecally measured up to 60 mins; assay type: functional
# Summary of the method: (§2)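 Intrathecal injection followed by tail-flick testing at 5 to 120 min post-injection. Responses expressed as % maximal possible effect (%MPE). Doses given in nmol/kg. n=6–8 animals per group, with a morphine group and statistics versus morphine.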
# Mu-type opioid receptor [5] = target: T1, Mu-type opioid receptor; assay: Displacement of [3H]DAMGO from MOR in rat brain homogenate measured after 60 mins by microbeta scintillation counting analysis; assay type: tissue-based
# [6] = target: T2, Delta-type opioid receptor; assay: Displacement of [3H]DELT2 from DOR in rat brain homogenate measured after 60 mins by microbeta scintillation counting analysis; assay type: tissue-based
# Substance-P receptor = Substance-P receptor (Rattus norvegicus, UniProt P14600); assay: Displacement of [Leu-3,4,5-3H(N)]-Substance P from NK1 receptor in rat brain homogenate measured after 60 mins by microbeta scintillation counting analysis; assay type: tissue-based
# Chain of Substance-P receptor (P14600 whole entry): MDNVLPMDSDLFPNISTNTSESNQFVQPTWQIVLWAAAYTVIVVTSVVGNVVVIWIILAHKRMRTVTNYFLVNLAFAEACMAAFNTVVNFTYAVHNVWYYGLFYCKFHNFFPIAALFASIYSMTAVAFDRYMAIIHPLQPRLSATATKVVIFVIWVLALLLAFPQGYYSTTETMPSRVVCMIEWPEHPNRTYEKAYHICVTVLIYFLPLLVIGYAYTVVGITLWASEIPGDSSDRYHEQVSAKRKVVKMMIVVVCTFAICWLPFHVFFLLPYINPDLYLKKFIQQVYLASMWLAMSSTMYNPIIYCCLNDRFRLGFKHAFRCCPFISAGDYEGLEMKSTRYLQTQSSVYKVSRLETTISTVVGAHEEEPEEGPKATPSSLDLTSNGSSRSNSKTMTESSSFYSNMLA
# Mus musculus [7] = assay: Analgesic activity in C57BL6 mouse assessed as effect on thermal stimulus-induced paw withdrawal latency at 80 umol/kg, iv measured after 30 mins by plantar test relative to control; assay type: functional; summary of the method: as §1
# Mus musculus [8] = assay: Analgesic activity in C57BL6 mouse assessed as effect on thermal stimulus-induced tail-flick latency at 20 to 80 umol/kg, iv measured after 5 mins; assay type: functional
# Summary of the method: (§3)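 Tail-flick test after intravenous injection. Latencies recorded at time points from 5 to 120 min post-dose and converted to % maximal possible effect (%MPE). Groups of n=6–8 animals, compared against a morphine-treated group.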
# Mus musculus [9] = assay: Analgesic activity in C57BL6 mouse assessed as effect on thermal stimulus-induced tail-flick latency at 80 umol/kg, iv measured up to 30 mins relative to control; assay type: functional; summary of the method: as §3
# Mus musculus [10] = assay: Analgesic activity in C57BL6 mouse assessed as effect on thermal stimulus-induced tail-flick latency at 80 umol/kg, iv measured after 60 mins relative to control; assay type: functional; summary of the method: as §3
# Mus musculus [11] = assay: Analgesic activity in C57BL6 mouse assessed as effect on thermal stimulus-induced tail-flick latency at 80 umol/kg, iv measured after 120 mins relative to control; assay type: functional; summary of the method: as §3
# Rattus norvegicus [12] = assay: Analgesic activity in Wistar rat assessed as effect on thermal stimulus-induced tail-flick latency at 2 nmol/kg administered intrathecally measured after 15 mins relative to control; assay type: functional; summary of the method: as §2
compound,measurement,setting,value
C[C@@H](NC(=O)[C@@H](N)Cc1ccc(O)cc1)C(=O)NCC(=O)N[C@@H](Cc1ccccc1)C(=O)NNC(=O)[C@@H](N)Cc1ccccc1,IC50,Mu-type opioid receptor [1],0.74 nM
same,IC50,[2],15 nM
C[C@@H](NC(=O)[C@@H](N)Cc1ccc(O)cc1)C(=O)NCC(=O)N[C@@H](Cc1ccccc1)C(=O)NN,IC50,Mu-type opioid receptor [1],4.7 nM
same,IC50,[2],230 nM
CN1CC[C@]23c4c5ccc(O)c4O[C@H]2[C@@H](O)C=C[C@H]3[C@H]1C5,Activity,Mus musculus [3],Active
same,Activity,Rattus norvegicus [4],Active
C[C@@H](NC(=O)[C@@H](N)Cc1ccc(O)cc1)C(=O)NCC(=O)N[C@@H](Cc1ccccc1)C(=O)N/N=C/c1cc(C(F)(F)F)cc(C(F)(F)F)c1.O=C(O)C(F)(F)F,IC50,Mu-type opioid receptor [5],12.7 nM
same,IC50,[6],74.2 nM
same,IC50,Substance-P receptor,4.24 nM
same,MPE,Mus musculus [7],75.41%
same,MPE,Mus musculus [8],84.81%
same,MPE,Mus musculus [9],94.26%
same,MPE,Mus musculus [10],69.84%
same,MPE,Mus musculus [11],16.84%
same,MPE,Rattus norvegicus [12],80.31%
